Counter-ions that a name gives are not always drawn. Calls of active or inactive are those of the source. No cut-off for these calls is given here.
What was measured:
[1] = Binding affinity to alkyl hydroperoxide reductase subunit C C165S mutant (unknown origin) assessed as formation of mixture of sulfinamide and sulfinic acid at Cys46 by LC-MS analysis
How it was run: (§1)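 AhpC C165S pre-reduced with DTT 30 min, desalted on spin column, concentration by A280 (ε 23400 M−1 cm−1). Protein (50 μM) treated with HNO donor (1, 5, 10, 50 equiv) in 0.1 M Tris pH 7.6, room temperature, 60 min; desalted into 25 mM ammonium bicarbonate pH 7.75. Asp-N digest (20:1 w/w, 37 °C, 12−16 h). LC-MS of D41−G51 peptide on high-resolution Orbitrap, positive ion mode.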

[2] = target: Glyceraldehyde-3-phosphate dehydrogenase (Oryctolagus cuniculus) (UniProt P46406); assay: Binding affinity to rabbit muscle GAPDH tryptic peptide I143 to K159 assessed as formation of disulfide bond by LC-MS analysis
How it was run: (§2)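 GAPDH from rabbit muscle, untreated or donor-treated, digested with trypsin (monomer:trypsin 20:1 w/w) in 50 mM Tris-HCl, 37 °C, 12−16 h; quenched by freezing. 10 μM digest in 1:1 2% formic acid/methanol run by LC-MS on a high-resolution Orbitrap in positive ion mode; tryptic peptides identified by m/z.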

[3] = target: Glyceraldehyde-3-phosphate dehydrogenase (Oryctolagus cuniculus) (UniProt P46406); assay: Binding affinity to rabbit muscle GAPDH peptide V232 to R245 assessed as formation of mixture of sulfinamide and sulfinic acid by LC-MS analysis; how it was run: as §2
[4] = Binding affinity to alkyl hydroperoxide reductase subunit C C165S mutant (unknown origin) assessed as presence of S-nitrosated D41 to G51 peptide by LC-MS analysis; how it was run: as §1
[5] = Binding affinity to alkyl hydroperoxide reductase subunit C C165S mutant (unknown origin) assessed as unreacted thiol in peptide D41 to G51 by LC-MS analysis; how it was run: as §1
[6] = target: Glyceraldehyde-3-phosphate dehydrogenase (Oryctolagus cuniculus) (UniProt P46406); assay: Binding affinity to rabbit muscle GAPDH assessed as structural modifications at 5 mM after 60 mins by SDS-PAGE
[7] = target: Glyceraldehyde-3-phosphate dehydrogenase (Oryctolagus cuniculus) (UniProt P46406); assay: Reversible inhibition of rabbit muscle GAPDH assessed as residual enzyme activity at 1 uM after 60 mins followed by incubation with DTT by spectrophotometry relative to control
How it was run: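 GAPDH (rabbit muscle) exposed to inhibitor for 60 min in 0.1 M phosphate pH 7.4 at 25 °C, then incubated with DTT (100 mM) for 60 min. Residual activity measured by NADH build-up at 340 nm after adding NAD+ and glyceraldehyde-3-phosphate, read each minute over 30 min; expressed as percent of control.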

[8] = target: Glyceraldehyde-3-phosphate dehydrogenase (Oryctolagus cuniculus) (UniProt P46406); assay: Binding affinity to rabbit muscle GAPDH peptide V232 to R245 assessed as formation of sulfinic acid of Cys244 by LC-MS analysis; how it was run: as §2
[9] = target: Glyceraldehyde-3-phosphate dehydrogenase (Oryctolagus cuniculus) (UniProt P46406); assay: Residual activity of rabbit muscle GAPDH at 1 uM after 60 mins by spectrophotometry
[10] = Binding affinity to alkyl hydroperoxide reductase subunit C C165S mutant peptide D41 to G51 (unknown origin) assessed as sulfinic acid or sulfinamide modification by MALDI-TOF MS
How it was run: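 Pre-reduced, desalted AhpC C165S (50 μM) incubated with HNO donor (1, 5, 10, 50 equiv) in 0.1 M Tris pH 7.6, 60 min at room temperature. Buffer exchanged into ammonium bicarbonate, then Asp-N digest (20:1 w/w, 37 °C, 12−16 h). Digest mixed 1:1 with dihydroxybenzoic acid matrix; D41−G51 peptide mass read by MALDI-TOF.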

[11] = target: Glyceraldehyde-3-phosphate dehydrogenase (Oryctolagus cuniculus) (UniProt P46406); assay: Binding affinity to rabbit muscle GAPDH assessed as structural modifications of Cys149, Cys153 and Cys244 at 5 mM after 60 mins by MALDI-TOF MS
[12] = target: Glyceraldehyde-3-phosphate dehydrogenase (Oryctolagus cuniculus) (UniProt P46406); assay: (§3) Inhibition of rabbit muscle GAPDH assessed as residual enzyme activity after 60 mins by spectrophotometry
How it was run: (§4)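 Rabbit muscle GAPDH incubated with donor (0.1, 0.5, 1, 5, 10, 100 μM) in 0.1 M sodium phosphate pH 7.4, 25 °C, 60 min. NAD+ and glyceraldehyde-3-phosphate then added in a sealed cuvette; NADH formation followed at 340 nm every minute for 30 min. Runs typically in triplicate, mean ± SE; IC50 from sigmoidal fit of percent-of-control activity.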

[13] = target: Glyceraldehyde-3-phosphate dehydrogenase (Oryctolagus cuniculus, UniProt P46406); assay: as §3; how it was run: as §4
[14] = Binding affinity to alkyl hydroperoxide reductase subunit C C165S mutant (unknown origin) assessed as formation of sulfinic acid of Cys46 of peptide D41 to G51 by LC-MS analysis; how it was run: as §1
[15] = Binding affinity to alkyl hydroperoxide reductase subunit C C165S mutant (unknown origin) assessed as formation of sulfinic acid by LC-MS analysis
How it was run: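 AhpC C165S reduced with DTT, desalted by spin column, quantified at 280 nm; 50 μM protein incubated with compound (1, 5, 10, 50 equiv) in 0.1 M Tris pH 7.6, room temperature, 60 min; desalted into 25 mM ammonium bicarbonate, Asp-N digest (20:1 w/w, 37 °C, 12–16 h); Orbitrap LC-MS, 55 min gradient, positive ion.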

[16] = target: Glyceraldehyde-3-phosphate dehydrogenase (Oryctolagus cuniculus) (UniProt P46406); assay: Binding affinity to rabbit muscle GAPDH peptide V232 to R245 assessed as formation of sulfinic acid and N-phenylsulfinamide by LC-MS analysis
[17] = Half life of the compound in neutral buffer at 1 mM by stopped-flow UV-Vis spectrophotometry; type: physicochemical; settings: 1000 µM
[18] = Chemical stability of the compound in neutral buffer assessed as rate constant at 1 mM by stopped-flow UV-Vis spectrophotometry; type: physicochemical; settings: 1000 µM
[19] = Binding affinity to alkyl hydroperoxide reductase subunit C C165S mutant (unknown origin) assessed as structural modifications by SDS-PAGE
[20] = target: Glyceraldehyde-3-phosphate dehydrogenase (Oryctolagus cuniculus) (UniProt P46406); assay: Binding affinity to rabbit muscle GAPDH peptide V232 to R245 assessed as formation of S-nitrosated peptide by LC-MS analysis
[21] = Binding affinity to alkyl hydroperoxide reductase subunit C C165S mutant (unknown origin) assessed as formation of sulfinamide and sulfinic acid by LC-MS analysis; how it was run: as §1

Sequence of Glyceraldehyde-3-phosphate dehydrogenase (Oryctolagus cuniculus) (P46406 whole entry, looked up): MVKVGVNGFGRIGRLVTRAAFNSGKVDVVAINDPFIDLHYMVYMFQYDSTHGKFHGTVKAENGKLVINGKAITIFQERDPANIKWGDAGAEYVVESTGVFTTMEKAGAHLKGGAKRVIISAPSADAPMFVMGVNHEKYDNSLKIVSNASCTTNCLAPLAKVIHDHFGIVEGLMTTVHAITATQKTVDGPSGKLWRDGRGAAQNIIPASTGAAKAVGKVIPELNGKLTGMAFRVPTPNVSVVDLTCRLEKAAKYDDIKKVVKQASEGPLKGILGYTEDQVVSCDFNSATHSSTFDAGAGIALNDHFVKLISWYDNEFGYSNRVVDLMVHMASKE
Sequence of Glyceraldehyde-3-phosphate dehydrogenase (P46406 whole entry): as the sequence (P46406 whole entry, looked up) above

Structure (SMILES)	Activity [2]	Activity [5]	Activity [6]	residual activity [9]	Activity [10]	Activity [11]	inhibition [12]	IC50 [13]	other results
O=S(=O)(NO)c1ccccc1Br	Active	–	–	–	–	–	–	–	Activity [1]: Active; Activity [3]: Active
N[C@@H](CCC(=O)N[C@@H](CSN=O)C(=O)NCC(=O)O)C(=O)O	–	–	–	–	–	–	–	–	Activity [4]: Active
CC(C)(C)C(=O)OC1(N=O)CCCCC1	Active	inactive	inactive	76%	Active	Active	Dose-dependent effect	150 nM	Activity [7]: 88%; Activity [8]: Active; Activity [14]: Active
O=Nc1ccccc1	Active	–	–	–	–	–	–	–	Activity [15]: Active; Activity [16]: Active
O=NC1(OC(=O)C(F)(F)F)CCCCC1 [1-NITROSOCYCLOHEXYL TRIFLUOROACETATE]	–	inactive	–	42%	Active	–	–	670 nM	Activity [1]: Active; t1/2 [17]: 0.121 s; K [18]: 5.74 s⁻¹
CC(=O)OC1(N=O)CCCCC1 [1-NITROSOCYCLOHEXYL ACETATE]	Active	inactive	inactive	5%	Active	Active	Dose-dependent effect	200 nM	Activity [19]: Active; Activity [7]: 12%; Activity [8]: Active; Activity [14]: Active
CCN(CC)N(O)N=O	–	–	–	–	–	–	–	–	Activity [4]: Active; Activity [20]: Active
[O-][N+]([O-])=NO [ANGELI'S SALT]	Active	inactive	inactive	–	Active	Active	Dose-dependent effect	400 nM	Activity [21]: Active; Activity [3]: Active
